Laboratory results published in ChEMBL document CHEMBL4732051, “The discovery of potent small molecule activators of human STING” (Eur J Med Chem, 2021).
Calls of active or inactive are those of the source. The calls are words filed in the database; no cut-off is given here.

Assays:
HEK293T [1] = experiment: Activation of human STING R232H mutant expressed in HEK293T cells assessed as phosphorylation of IFR3 at (Ser396) upto 10 uM incubated for 2 hrs and measured by Western blot analysis; assay type: cell-based; conditions: filed as activator, dose microM <=10, time 2.0 hrs
In short: (§1)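 HEK293T clones stably carrying each human STING variant, picked by blasticidin selection and limiting dilution. 5 x 10^5 cells were exposed to compound at 10μM for 2 h, lysed in RIPA with phosphatase and protease inhibitors, and 10 μg protein run on 10% SDS-PAGE. Immunoblots probed for pSTING (Ser366), pIRF3 (Ser396), total STING, IRF3 and actin, detected by ECL.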

[2] = target: T1, Stimulator of interferon genes protein (Homo sapiens, UniProt Q86WV6); experiment: Activation of human STING in human PBMC cells assessed as induction of CCL20 expression at 10 uM measured by qt-PCR analysis; assay type: cell-based; conditions: filed as activator
T1 sequence (Q86WV6 whole entry): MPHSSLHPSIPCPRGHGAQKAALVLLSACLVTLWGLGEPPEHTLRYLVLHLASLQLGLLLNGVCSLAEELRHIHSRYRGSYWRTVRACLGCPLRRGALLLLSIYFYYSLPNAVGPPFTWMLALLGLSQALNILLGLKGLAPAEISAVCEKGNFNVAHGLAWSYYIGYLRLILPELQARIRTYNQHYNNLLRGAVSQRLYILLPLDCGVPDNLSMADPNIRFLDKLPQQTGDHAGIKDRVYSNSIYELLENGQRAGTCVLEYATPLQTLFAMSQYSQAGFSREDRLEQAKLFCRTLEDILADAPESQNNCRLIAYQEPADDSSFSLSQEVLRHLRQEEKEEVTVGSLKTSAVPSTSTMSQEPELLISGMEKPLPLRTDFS
In short: (§2)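 2 x 10^5 freshly isolated human PBMC from healthy donors, separated on Histopaque, given a single compound concentration. Harvested early (6 hr) or late (20h). Cytokine mRNA read by qRT-PCR as relative normalized expression (fold) against vehicle-treated cells.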

[3] = tested on: Stimulator of interferon genes protein (Homo sapiens), Q86WV6 [G230A,R293Q]; experiment: Induction of STING AQ mutant (unknown origin) expressed in HEK293T cells assessed as increase in luciferase coupled ISG54-ISRE activity incubated for 18 hrs luciferase reporter gene assay; assay type: cell-based; conditions: filed as activator
Chain of Stimulator of interferon genes protein (Homo sapiens), Q86WV6 [G230A,R293Q] (Q86WV6 whole entry G230A/R293Q): as the sequence (Q86WV6 whole entry) above, with G230A, R293Q counted along it

[4] = target: T1, Stimulator of interferon genes protein; experiment: Activation of human STING expressed in human PBMC cells assessed as phosphorylation at (ser366) at 10 uM incubated for 2 hrs and measured by Western blot analysis; assay type: cell-based; conditions: filed as activator
In short: (§3)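 Tumor cell lines or human primary cells carrying endogenous STING variants; STING KO cells as control. 10µM for 2 h, then lysed in RIPA with phosphatase and protease inhibitors. 10 μg protein on 10% SDS-PAGE, blotted for pSTING (Ser366), pIRF3 (Ser396), STING, IRF3 and actin, ECL detection.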

Cytochrome P450 2D6 = Cytochrome P450 2D6 (Homo sapiens, UniProt P10635); experiment: Inhibition of CYP2D6 (unknown origin); assay type: ADME
Chain of Cytochrome P450 2D6 (P10635 whole entry): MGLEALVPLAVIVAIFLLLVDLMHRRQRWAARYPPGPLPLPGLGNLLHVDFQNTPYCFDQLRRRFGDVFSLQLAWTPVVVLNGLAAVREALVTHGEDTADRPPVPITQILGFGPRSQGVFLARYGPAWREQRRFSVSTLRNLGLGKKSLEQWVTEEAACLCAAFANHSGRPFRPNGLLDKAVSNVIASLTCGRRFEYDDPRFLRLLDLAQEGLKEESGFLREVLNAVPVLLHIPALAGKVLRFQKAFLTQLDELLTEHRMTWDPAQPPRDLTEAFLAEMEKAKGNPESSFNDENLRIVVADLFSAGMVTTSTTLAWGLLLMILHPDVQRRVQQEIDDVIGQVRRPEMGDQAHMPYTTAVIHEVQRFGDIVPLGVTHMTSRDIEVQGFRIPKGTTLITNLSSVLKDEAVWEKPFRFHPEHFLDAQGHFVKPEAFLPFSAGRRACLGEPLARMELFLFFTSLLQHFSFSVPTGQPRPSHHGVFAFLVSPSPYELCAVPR

HEK293T [5] = experiment: Induction of STING R232H mutant (unknown origin) expressed in HEK293T cells assessed as increase in luciferase coupled ISG54-ISRE activity incubated for 18 hrs luciferase reporter gene assay; assay type: cell-based; conditions: Homo sapiens, filed as activator
[6] = tested on: Stimulator of interferon genes protein (Homo sapiens), Q86WV6 [R71H,G230A,R293Q]; experiment: Activation of human STING HAQ mutant expressed in HEK293T cells assessed as phosphorylation of IRF-3 at (Ser396) at 10 uM incubated for 2 hrs and measured by Western blot analysis; assay type: cell-based; conditions: filed as activator; in short: as §1
Chain of Stimulator of interferon genes protein (Homo sapiens), Q86WV6 [R71H,G230A,R293Q] (Q86WV6 whole entry R71H/G230A/R293Q): as the sequence (Q86WV6 whole entry) above, with R71H, G230A, R293Q counted along it

[7] = tested on: Stimulator of interferon genes protein (Homo sapiens), Q86WV6 [UNDEFINED MUTATION]; experiment: Activation of human STING R232 in human dendritic cells assessed as induction of CD86 measured by qt-PCR analysis; assay type: cell-based; conditions: Dendritic cell, filed as activator
Chain of Stimulator of interferon genes protein (Homo sapiens), Q86WV6 [UNDEFINED MUTATION] (Q86WV6 whole entry, looked up, stated change not applied): as the sequence (Q86WV6 whole entry) above
In short: (§4)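 PBMC isolated on Histopaque 1077, ACK-lysed, monocytes purified by MACS. Monocytes at 1 x 10^6 cells/ml in RPMI/10% FBS with 100ng/ml GMCSF and 50ng/ml IL4, 37 °C, 5% CO2, for 24–36 h. Compound added (1% DMSO final) for 6 h. CD86 and CD83 read by qPCR as fold of vehicle-treated cells.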

HEK293T [8] = experiment: Activation of human STING H232 mutant expressed in HEK293T cells assessed as phosphorylation at (Ser366) at 10 uM incubated for 2 hrs and measured by Western blot analysis; assay type: cell-based; conditions: filed as activator; in short: as §1
[9] = tested on: Stimulator of interferon genes protein (Homo sapiens), Q86WV6 [UNDEFINED MUTATION]; experiment: Activation of human STING R232 in A 172 cells assessed as phosphorylation of IRF-3 at (Ser396) at 10 uM incubated for 2 hrs and measured by Western blot analysis; assay type: cell-based; conditions: filed as activator; in short: as §3
HEK293T [10] = experiment: Activation of human STING R232H mutant expressed in HEK293T cells assessed as phosphorylation at (Ser366) upto 10 uM incubated for 2 hrs and measured by Western blot analysis; assay type: cell-based; conditions: filed as activator, dose microM <=10, time 2.0 hrs; in short: as §1
[11] = target: T1, Stimulator of interferon genes protein; experiment: Activation of human STING in human PBMC cells assessed as induction of IFNbeta expression at 10 uM incubated upto 24 hrs and measured by qt-PCR analysis; assay type: cell-based; conditions: filed as activator, time hrs <=24; in short: as §2
[12] = tested on: Stimulator of interferon genes protein (Homo sapiens), Q86WV6 [UNDEFINED MUTATION]; experiment: Activation of human STING R232 in human dendritic cells assessed as induction of CD83 measured by qt-PCR analysis; assay type: cell-based; conditions: Dendritic cell, filed as activator; in short: as §4
HEK293T [13] = experiment: Induction of STING Q mutant (unknown origin) expressed in HEK293T cells assessed as increase in luciferase coupled ISG54-ISRE activity incubated for 18 hrs luciferase reporter gene assay; assay type: cell-based; conditions: Homo sapiens, filed as activator
HeLa = experiment: Cytotoxicity against human HeLa cells at 5 to 10 uM; assay type: cell-based; conditions: dose 5-10 µM
[14] = target: T1, Stimulator of interferon genes protein; experiment: Activation of human STING expressed in human PBMC cells assessed as phosphorylation of IRF3 at (Ser396) at 10 uM incubated for 2 hrs and measured by Western blot analysis; assay type: cell-based; conditions: filed as activator; in short: as §3
[15] = target: T2, Stimulator of interferon genes protein (Mus musculus) (UniProt Q3TBT3); experiment: Activation of mouse STING
T2 sequence (whole entry): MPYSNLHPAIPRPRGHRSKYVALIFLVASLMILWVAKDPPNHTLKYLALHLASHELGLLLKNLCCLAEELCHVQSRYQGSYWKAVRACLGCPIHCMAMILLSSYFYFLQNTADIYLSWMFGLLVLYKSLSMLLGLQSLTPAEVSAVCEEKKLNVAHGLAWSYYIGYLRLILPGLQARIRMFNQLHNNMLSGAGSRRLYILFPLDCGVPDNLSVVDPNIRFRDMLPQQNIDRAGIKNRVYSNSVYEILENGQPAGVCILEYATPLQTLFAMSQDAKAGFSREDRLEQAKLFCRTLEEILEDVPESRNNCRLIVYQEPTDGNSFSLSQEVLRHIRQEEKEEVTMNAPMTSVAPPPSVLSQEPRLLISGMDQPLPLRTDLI

[16] = tested on: Stimulator of interferon genes protein (Homo sapiens), Q86WV6 [UNDEFINED MUTATION]; experiment: Activation of human STING R232 in A 172 cells assessed as phosphorylation at (Ser366) at 10 uM incubated for 2 hrs and measured by Western blot analysis; assay type: cell-based; conditions: filed as activator; in short: as §3
B16-F10 = experiment: Cytotoxicity against mouse B16 F10 cells at 5 to 10 uM; assay type: cell-based; conditions: b16-f10, 10 µM, dose 5-10 µM
[17] = tested on: Stimulator of interferon genes protein (Homo sapiens), Q86WV6 [UNDEFINED MUTATION]; experiment: Activation of human STING R232 in human MDA-MB-468 cells assessed as phosphorylation at (Ser366) at 10 uM incubated for 2 hrs and measured by Western blot analysis; assay type: cell-based; conditions: filed as activator; in short: as §3
[18] = Volume of distribution in BALB/c mouse at 5 mg/kg, iv measured up to 24 hrs by LC-MS/MS analysis; assay type: ADME, organism-based; conditions: in vivo
In short: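 Overnight-fasted mice, randomized, n=3 per group, each given a single dose by lateral tail vein (iv) or oral gavage. Blood (50 μl per point, under isoflurane) was taken from the retro-orbital plexus. Sampling was at 2 min–24 h after iv and 5 min–24 h after oral dosing. Plasma was separated at 1500 x g for 15 min at 4 °C, stored at -80 °C, and analysed by LCMS.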

- Activity [3]: Active
- Activity [4]: Active
- inhibition (INH) (Cytochrome P450 2D6): Not Active
- Activity [6]: Active
- Activity [9]: Active
- Activity [14]: Active
- Activity [15]: inactive
- Activity [16]: Active
- Activity [17]: Active
- Vd [18]: 2.69 L/kg
Structure (SMILES): CC1(C)C(=O)N(Cc2c(F)cccc2Cl)c2cc(C(=O)NCc3c(F)cc(F)cc3F)ccc21
- Activity (HEK293T [1]): Dose-dependent effect
- Activity [2]: Active
- Activity (HEK293T [5]): Active
- Activity [7]: Active
- Activity (HEK293T [8]): Active
- Activity (HEK293T [10]): Dose-dependent effect
- Activity [11]: Active
- Activity [12]: Active
- Activity (HEK293T [13]): Active
- Activity (HeLa): Non-Toxic
- Activity (B16-F10): Non-Toxic
